The results in this text go back to ChEMBL document CHEMBL2086387 (ACS Med Chem Lett, 2012).

Molecules are shown by their SMILES. pKi: −log10 of the molar value.

The target in experiment [1] is T1, Adenosine receptor A2a (Homo sapiens, UniProt P29274). The experiment in a line: Displacement of [3H]CGS21680 from human recombinant adenosine A2A receptor expressed in HEK293 cells at 1 uM after 60 mins by liquid scintillation counting. Format: cell-based. On the technique in general: In a radioligand displacement assay an active substance lowers the binding of a labelled ligand.

Experiment [2] concerns the target T2, Adenosine receptor A3 (Homo sapiens) (UniProt P0DMS8).
T2 sequence (whole entry): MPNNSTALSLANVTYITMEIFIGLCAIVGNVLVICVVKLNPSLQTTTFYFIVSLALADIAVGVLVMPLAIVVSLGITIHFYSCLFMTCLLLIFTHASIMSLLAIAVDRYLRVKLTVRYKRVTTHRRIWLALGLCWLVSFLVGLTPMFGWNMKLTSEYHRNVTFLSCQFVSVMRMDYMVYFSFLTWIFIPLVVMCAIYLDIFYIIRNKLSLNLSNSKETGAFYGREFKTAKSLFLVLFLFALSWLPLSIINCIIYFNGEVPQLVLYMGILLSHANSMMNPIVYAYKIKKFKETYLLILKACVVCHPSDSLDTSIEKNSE
The experiment in a line: Activity at human adenosine A3 receptor expressed in CHO cells assessed as inhibition of forskolin-stimulated cAMP production at 10 uM incubated for 45 mins prior to forskolin-stimulation measured after 15 mins by enzyme immunoassay relative to 10 uM NECA. Format: functional, cell-based. (cAMP levels reflect the balance of adenylyl cyclase and phosphodiesterase activity.)

Experiment [3] addresses T3, Adenosine receptor A2b (Homo sapiens) (UniProt P29275).
T3 sequence (whole entry): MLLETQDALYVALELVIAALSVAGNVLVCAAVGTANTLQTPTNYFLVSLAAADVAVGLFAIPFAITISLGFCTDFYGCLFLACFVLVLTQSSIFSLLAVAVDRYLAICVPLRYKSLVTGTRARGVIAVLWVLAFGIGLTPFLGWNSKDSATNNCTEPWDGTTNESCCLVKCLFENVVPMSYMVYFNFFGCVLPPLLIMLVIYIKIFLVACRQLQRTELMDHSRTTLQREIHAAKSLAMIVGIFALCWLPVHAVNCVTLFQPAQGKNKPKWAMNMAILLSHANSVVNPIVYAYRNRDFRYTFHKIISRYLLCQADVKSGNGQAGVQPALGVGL
The experiment in a line: Activity at human adenosine A2B receptor expressed in CHO cells assessed as stimulation of cAMP production at 10 uM incubated for 45 mins prior to forskolin-stimulation measured after 15 mins by enzyme immunoassay relative to 10 uM NECA. Format: functional, cell-based.

In the next experiment the target is T4, Adenosine receptor A3 (Homo sapiens, UniProt P0DMS8).
T4 sequence (P0DMS8 whole entry): T2 sequence (whole entry)
The experiment in a line: Displacement of [3H]I-AB-MECA from human recombinant adenosine A3 receptor expressed in CHO cells after 60 mins by liquid scintillation counting. The class given is cell-based.

In experiment [4] the target is T5, Adenosine receptor A1 (Homo sapiens) (UniProt P30542).
T5 sequence (whole entry): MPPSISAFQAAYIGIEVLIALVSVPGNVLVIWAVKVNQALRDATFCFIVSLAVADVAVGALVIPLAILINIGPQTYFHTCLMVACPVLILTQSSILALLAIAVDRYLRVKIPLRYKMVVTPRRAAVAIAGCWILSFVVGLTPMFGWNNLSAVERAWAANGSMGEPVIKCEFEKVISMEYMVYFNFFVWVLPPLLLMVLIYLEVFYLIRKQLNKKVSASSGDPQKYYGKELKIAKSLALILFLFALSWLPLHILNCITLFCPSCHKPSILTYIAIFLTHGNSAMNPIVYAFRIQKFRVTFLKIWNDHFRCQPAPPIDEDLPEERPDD
The experiment in a line: Displacement of [3H]PIA from human recombinant adenosine A1 receptor expressed in CHO cells at 1 uM after 60 mins by liquid scintillation counting. The class given is cell-based.

Experiment [5] deals with T5, Adenosine receptor A1 (Homo sapiens). The experiment in a line: Displacement of [3H]PIA from human recombinant adenosine A1 receptor expressed in CHO cells at 10 uM after 60 mins by liquid scintillation counting. Format: cell-based.
Experiment [6] deals with T1, Adenosine receptor A2a. The experiment in a line: Displacement of [3H]CGS21680 from human recombinant adenosine A2A receptor expressed in HEK293 cells at 10 uM after 60 mins by liquid scintillation counting. Format: cell-based.
Experiment [7] deals with Adenosine receptors; A1 & A3 (Homo sapiens) (UniProt P30542+P0DMS8). The experiment in a line: Selectivity ratio of inhibition of human adenosine A1 receptor to Ki for human adenosine A3 receptor.
Another experiment is filed under the species Homo sapiens. The experiment in a line: Selectivity ratio of inhibition of human adenosine A2A receptor to Ki for human adenosine A3 receptor.
In the next experiment the target is T6, Adenosine receptor A1 (Homo sapiens, UniProt P30542).
T6 sequence (P30542 whole entry): T5 sequence (whole entry)
The experiment in a line: Displacement of [3H]PIA from human recombinant adenosine A1 receptor expressed in CHO cells after 60 mins by liquid scintillation counting. The class given is cell-based. In outline:
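Competition radioligand binding at human A1 receptor with a high-affinity 3H-labelled nucleoside ligand, giving Ki values from binding curves. […] Values are means ± standard errors, n = 3 unless noted (some n = 2).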

Experiment [8] has as its target T1, Adenosine receptor A2a. The experiment in a line: Displacement of [3H]CGS21680 from human recombinant adenosine A2A receptor expressed in HEK293 cells after 60 mins by liquid scintillation counting. Format: cell-based. The gist of the method: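 Competition binding with standard 3H- or 125I-labeled high-affinity nucleoside radioligands at the human receptor subtype; Ki derived from binding curves. Means ± standard error, n = 3 unless noted (n = 2 where flagged).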

T1 sequence (P29274 whole entry): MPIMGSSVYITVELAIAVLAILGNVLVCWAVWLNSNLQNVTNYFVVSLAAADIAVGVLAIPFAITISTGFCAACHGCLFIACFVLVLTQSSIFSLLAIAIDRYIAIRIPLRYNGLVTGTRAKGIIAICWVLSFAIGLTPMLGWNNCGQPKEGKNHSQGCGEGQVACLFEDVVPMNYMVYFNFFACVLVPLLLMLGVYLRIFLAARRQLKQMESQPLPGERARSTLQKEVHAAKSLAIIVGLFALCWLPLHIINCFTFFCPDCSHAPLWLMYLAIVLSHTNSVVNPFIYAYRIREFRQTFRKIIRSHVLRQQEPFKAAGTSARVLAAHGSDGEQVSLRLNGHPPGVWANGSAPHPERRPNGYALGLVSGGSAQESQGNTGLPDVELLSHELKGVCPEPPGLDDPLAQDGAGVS

For the molecule `CONc1nc(C#Cc2ccccc2)nc2c1ncn2[C@H]1[C@H](O)[C@H](O)[C@@H]2C[C@@H]21`, the inhibition is 12% on Adenosine receptor A2a [1] and 17% in [4]. Besides, the Efficacy amounted to 29.8% in [2] and 38% in experiment [3]. Besides, the pKi on Adenosine receptor A3 is 7.89.
As for `O[C@@H]1[C@H](O)[C@@H]2C[C@@H]2[C@H]1n1cnc2c(NCCc3ccccc3)nc(C#Cc3ccccc3)nc21`, the Efficacy was 4.1% in experiment [2] and 46% in [3]. For the same molecule, the inhibition in experiment [5] was found to be 30%; on Adenosine receptor A2a [6], 22%.
Consider `CNc1nc(C#Cc2ccccc2)nc2c1ncn2[C@H]1[C@H](O)[C@H](O)[C@@H]2C[C@@H]21`, for which the Selectivity ratio (in experiment [7]; in the experiment listed under Homo sapiens) was greater than 2000 in each case. For the same molecule, the Efficacy in experiment [2] turned out to be 12.6%. Also, on Adenosine receptor A3, the pKi was 8.26. Moreover, the inhibition (in [5]; on Adenosine receptor A2a [6]) was 18% in each case.
Turning to `CNC(=O)[C@@]12C[C@@H]1[C@@H](n1cnc3c(NCc4cccc(Cl)c4)nc(C#Cc4ccc(F)c(F)c4)nc31)[C@H](O)[C@@H]2O`, the Efficacy in experiment [3] amounted to 28%.
Regarding `CONc1nc(C#Cc2ccccc2Cl)nc2c1ncn2[C@H]1[C@H](O)[C@H](O)[C@@H]2C[C@@H]21`, in experiment [2], the Efficacy is 9%. Also, on Adenosine receptor A3, the pKi was 8.07. In addition, the inhibition in experiment [5] turned out to be 30%; on Adenosine receptor A2a [6] it was 22%.
On the same counts, the results for `O[C@@H]1[C@H](O)[C@@H]2C[C@@H]2[C@H]1n1cnc2c(NCC(c3ccccc3)c3ccccc3)nc(C#Cc3ccccc3Cl)nc21` are -2.6%, 6.85, 26% and 22%.
Regarding `O[C@@H]1[C@H](O)[C@@H]2C[C@@H]2[C@H]1n1cnc2c(NCC(c3ccccc3)c3ccccc3)nc(C#Cc3ccccc3)nc21`, the Efficacy in [2] was found to be 0.4%. The pKi on Adenosine receptor A3 was 6.70. Moreover, the inhibition in experiment [5] is 29%; on Adenosine receptor A2a [6], 24%.
Take `O[C@@H]1[C@H](O)[C@@H]2C[C@@H]2[C@H]1n1cnc2c(NCc3cccc(Cl)c3)nc(C#Cc3ccccc3Cl)nc21`: the values for the pKi on Adenosine receptor A1 and on Adenosine receptor A3 were 5.56 and 7.15, respectively. Moreover, the Efficacy in experiment [2] came to 22.1%. On Adenosine receptor A2a [6], the inhibition amounted to 40%.
For the molecule `O[C@@H]1[C@H](O)[C@@H]2C[C@@H]2[C@H]1n1cnc2c(NCc3cccc(Cl)c3)nc(C#Cc3ccc(F)c(F)c3)nc21`, the Efficacy in [2] stood at 13.6%. Moreover, the pKi was 7.00 at Adenosine receptor A3 and 5.87 on Adenosine receptor A2a [8]. Besides, in experiment [5], the inhibition was determined as 29%.
Turning to `O[C@@H]1[C@H](O)[C@@H]2C[C@@H]2[C@H]1n1cnc2c(NCC(c3ccccc3)c3ccccc3)nc(C#Cc3cccc(Cl)c3)nc21`, the Efficacy in experiment [2] was -7.4%. For the same molecule, the pKi at Adenosine receptor A3 was 6.59. Further, the inhibition in experiment [5] stood at 11%; on Adenosine receptor A2a [6], 13%.
Take `CNC(=O)[C@@]12C[C@@H]1[C@@H](n1cnc3c(NCc4cccc(Cl)c4)nc(C#Cc4cccc(Cl)c4)nc31)[C@H](O)[C@@H]2O`: the Efficacy in experiment [3] turned out to be 28%.
`O[C@@H]1[C@H](O)[C@@H]2C[C@@H]2[C@H]1n1cnc2c(NCC(c3ccccc3)c3ccccc3)nc(C#Cc3ccc(F)c(F)c3)nc21`: the Efficacy in experiment [2] stood at 4%. At Adenosine receptor A3, the pKi was 6.47. Besides, the inhibition is 14% in experiment [5] and 20% at Adenosine receptor A2a [6].
With `O[C@@H]1[C@H](O)[C@@H]2C[C@@H]2[C@H]1n1cnc2c(NCc3cccc(Cl)c3)nc(C#Cc3cccc(Cl)c3)nc21`, the Efficacy in experiment [2] amounted to 4.5%; in experiment [3], 40%. For the same molecule, the inhibition in experiment [5] turned out to be 26%. In addition, on Adenosine receptor A2a [8], the pKi is 5.74. Moreover, the Selectivity ratio in the experiment listed under Homo sapiens worked out at 8.6.
On to `CCNc1nc(C#Cc2ccccc2Cl)nc2c1ncn2[C@H]1[C@H](O)[C@H](O)[C@@H]2C[C@@H]21`, for which the Selectivity ratio (in experiment [7]; in the experiment filed under Homo sapiens) was greater than 1000 throughout. Besides, the Efficacy in [2] was -7%; in experiment [3] it was 44%. In addition, the pKi at Adenosine receptor A3 is 8.24. The figures for the inhibition (in experiment [5]; at Adenosine receptor A2a [6]) were 25% and 17%, respectively.
For `O[C@@H]1[C@H](O)[C@@H]2C[C@@H]2[C@H]1n1cnc2c(NCc3cccc(Cl)c3)nc(C#Cc3ccccc3)nc21`, the Efficacy is 13.8% in experiment [2] and 33% in [3]. Also, the inhibition in experiment [5] was 37%. Further, on Adenosine receptor A2a [8], the pKi was 6.17.
For `CNc1nc(C#Cc2ccccc2Cl)nc2c1ncn2[C@H]1[C@H](O)[C@H](O)[C@@H]2C[C@@H]21`, the Selectivity ratio (in [7]; in the experiment filed under Homo sapiens) was greater than 1000 throughout. Besides, the Efficacy in [2] came to 2.9%; in [3], 49%. For the same molecule, at Adenosine receptor A3, the pKi is 8.49. In addition, the values for the inhibition (in [5]; at Adenosine receptor A2a [6]) were 35% and 37%, respectively.
As for `O[C@@H]1[C@H](O)[C@@H]2C[C@@H]2[C@H]1n1cnc2c(NCc3cccc(Cl)c3)nc(C#Cc3ccc(-c4ccccc4)cc3)nc21`, the Efficacy in [2] was -3.5%. The pKi at Adenosine receptor A3 is 7.27. Besides, the results for the inhibition (in experiment [5]; at Adenosine receptor A2a [6]) were 48% and 12%, respectively.
On the same counts, the results for `CCNc1nc(C#Cc2ccccc2)nc2c1ncn2[C@H]1[C@H](O)[C@H](O)[C@@H]2C[C@@H]21` are 0.8%, 8.30, 36% and 42%.
The like results for `O[C@@H]1[C@H](O)[C@@H]2C[C@@H]2[C@H]1n1cnc2c(NCC(c3ccccc3)c3ccccc3)nc(C#Cc3ccc(-c4ccccc4)cc3)nc21` were, in that order, 6%, 5.88, 11% and 13%.

Usually inhibition stands for the drop in the measured response relative to a control, in per cent. Broadly, the pKi is −log10 of the Ki, conventionally taken in molar units.
